Results: ChEMBL document CHEMBL1149822, “Synthesis, antimicrobial and anti-inflammatory activities of some 1,2,4-triazolo[3,4-b][1,3,4]thiadiazoles and 1,2,4-triazolo[3,4-b][1,3,4]thiadiazines bearing trichlorophenyl moiety” (2008)
In brackets after ≈: the same amount, converted by molar mass.

What was measured:
Aspergillus fumigatus [1] = assay: Antifungal activity against Aspergillus fumigatus NCIM 902 at […] ug/ml after 3 to 4 days; assay type: functional; conditions: read-out: IZ
Staphylococcus aureus [2] = assay: Antibacterial activity against Staphylococcus aureus ATTC 25923 at 12 ug/ml after 3 to 4 days; assay type: functional; conditions: read-out: IZ
Procedure, shortened: (§1)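 Agar well diffusion. Plates were seeded with a bacterial suspension, the excess was decanted and plates were dried at 37 °C for 1 h. Wells were punched and compounds in DMSO were added, with DMSO wells as control. Plates were run in triplicate at 37 °C for 3–4 days and zones of inhibition were scored.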

Rattus norvegicus [3] = assay: Antiinflammatory activity against carrageenan-induced paw oedema in albino rat at 50 mg/kg, po relative to control; assay type: functional
Procedure, shortened: (§2)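 Albino rats of 180–250 g were fasted 18 h and placed in groups of six. Samples were suspended in 2% w/v acacia mucilage, and the vehicle group served as control. 30 min after dosing, carrageenan (1 mg mL⁻¹, 0.1 mL) was injected subcutaneously into the right hind paw. Paw volume was measured immediately and at 3 h, and % oedema inhibition was calculated versus vehicle controls.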

Talaromyces marneffei [4] = assay: Antifungal activity against Penicillium marneffei at […] ug/ml after 3 to 4 days; assay type: functional; conditions: read-out: IZ
Klebsiella pneumoniae [5] = assay: Antibacterial activity against Klebsiella pneumoniae after 16 to 18 hrs by serial plate dilution method; assay type: functional
Procedure, shortened: (§3)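 Serial dilutions were made in Mueller-Hinton broth in tubes, adjusted to […] with phosphate buffer, and inoculated with a standardized bacterial suspension. Tubes were incubated at 37 °C for 16–18 h. MIC was taken as the lowest concentration with no visible growth.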

Escherichia coli [6] = assay: Antibacterial activity against Escherichia coli ATTC 25922 after 16 to 18 hrs by serial plate dilution method; assay type: functional; conditions: ATCC25922; procedure, shortened: as §3
Klebsiella pneumoniae [7] = assay: Antibacterial activity against Klebsiella pneumoniae at 25 ug/ml after 3 to 4 days; assay type: functional; conditions: read-out: IZ; procedure, shortened: as §1
Pseudomonas aeruginosa [8] = assay: Antibacterial activity against Pseudomonas aeruginosa ATTC 27853 after 16 to 18 hrs by serial plate dilution method; assay type: functional; conditions: ATCC27853; procedure, shortened: as §3
Aspergillus flavus [9] = assay: Antifungal activity against Aspergillus flavus NCIM 524 by serial plate dilution method; assay type: functional
Procedure, shortened: (§4)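 Agar of peptone 1 g, D-glucose 4 g and agar 2 g per 100 mL water, pH 5.7, was lawned with a fungal spore suspension in normal saline. The excess was decanted and plates were dried at 37 °C for 1 h. Wells were punched and compounds in DMSO were added, with a DMSO control. Plates were run in triplicate at 37 °C for 3–4 days, and the inhibition zone diameter was measured.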

[10] = system: Trichophyton mentagrophytes; assay: Antifungal activity against Trichophyton mentagrophytes at 25 ug/ml after 3 to 4 days; assay type: functional; conditions: read-out: IZ; procedure, shortened: as §4
[11] = system: Trichophyton mentagrophytes; assay: Antifungal activity against Trichophyton mentagrophytes by serial plate dilution method; assay type: functional
Aspergillus fumigatus [12] = assay: Antifungal activity against Aspergillus fumigatus NCIM 902 by serial plate dilution method; assay type: functional
Talaromyces marneffei [13] = assay: Antifungal activity against Penicillium marneffei by serial plate dilution method; assay type: functional; procedure, shortened: as §4
Pseudomonas aeruginosa [14] = assay: Antibacterial activity against Pseudomonas aeruginosa ATTC 27853 at 25 ug/ml after 3 to 4 days; assay type: functional; conditions: ATCC27853, read-out: IZ; procedure, shortened: as §1
Aspergillus flavus [15] = assay: Antifungal activity against Aspergillus flavus NCIM 524 at 25 ug/ml after 3 to 4 days; assay type: functional; conditions: read-out: IZ; procedure, shortened: as §4
Escherichia coli [16] = assay: Antibacterial activity against Escherichia coli ATTC 25922 at 12 ug/ml after 3 to 4 days; assay type: functional; conditions: ATCC25922, read-out: IZ; procedure, shortened: as §1
Staphylococcus aureus [17] = assay: Antibacterial activity against Staphylococcus aureus ATTC 25923 after 16 to 18 hrs by serial plate dilution method; assay type: functional; procedure, shortened: as §3
Aspergillus fumigatus [18] = assay: Antifungal activity against Aspergillus fumigatus NCIM 902 at 6.5 ug/ml after 3 to 4 days; assay type: functional; conditions: read-out: IZ; procedure, shortened: as §4
Escherichia coli [19] = assay: microbe, parasite or virus in culture; assay type: functional; conditions: ATCC25922, read-out: IZ
Klebsiella pneumoniae [20] = assay: microbe, parasite or virus in culture; assay type: functional; conditions: read-out: IZ
Aspergillus flavus [21] = assay: Antifungal activity against Aspergillus flavus NCIM 524 at […] ug/ml after 3 to 4 days; assay type: functional; conditions: read-out: IZ
Staphylococcus aureus [22] = assay: Antibacterial activity against Staphylococcus aureus ATTC 25923 at […] ug/ml after 3 to 4 days; assay type: functional; conditions: read-out: IZ
[23] = system: Trichophyton mentagrophytes; assay: Antifungal activity against Trichophyton mentagrophytes at […] ug/ml after 3 to 4 days; assay type: functional; conditions: read-out: IZ
Pseudomonas aeruginosa [24] = assay: microbe, parasite or virus in culture; assay type: functional; conditions: ATCC27853, read-out: IZ
Klebsiella pneumoniae [25] = assay: Antibacterial activity against Klebsiella pneumoniae at 12 ug/ml after 3 to 4 days; assay type: functional; conditions: read-out: IZ; procedure, shortened: as §1
Aspergillus fumigatus [26] = assay: Antifungal activity against Aspergillus fumigatus NCIM 902 at 12 ug/ml after 3 to 4 days; assay type: functional; conditions: read-out: IZ; procedure, shortened: as §4
Talaromyces marneffei [27] = assay: Antifungal activity against Penicillium marneffei at 12 ug/ml after 3 to 4 days; assay type: functional; conditions: read-out: IZ; procedure, shortened: as §4
Aspergillus flavus [28] = assay: Antifungal activity against Aspergillus flavus NCIM 524 at 3.125 ug/ml after 3 to 4 days; assay type: functional; conditions: read-out: IZ; procedure, shortened: as §4
[29] = system: Trichophyton mentagrophytes; assay: Antifungal activity against Trichophyton mentagrophytes at 3.125 ug/ml after 3 to 4 days; assay type: functional; conditions: read-out: IZ; procedure, shortened: as §4
Staphylococcus aureus [30] = assay: microbe, parasite or virus in culture; conditions: read-out: IZ
Rattus norvegicus [31] = assay: Antiinflammatory activity against carrageenan-induced paw oedema in albino rat at 1.5 mg/kg, po, relative to control; assay type: functional; procedure, shortened: as §2

Row | Structure (SMILES) | zone of inhibition at 6.25 µg/mL (Aspergillus fumigatus [1]) [mm] | zone of inhibition at 12 µg/mL (Staphylococcus aureus [2]) [mm] | inhibition in vivo at 50 mg/kg (Rattus norvegicus [3]) [%] | zone of inhibition at 6.25 µg/mL (Talaromyces marneffei [4]) [mm] | MIC (Klebsiella pneumoniae [5]) [µg/mL] | MIC (Escherichia coli [6]) [µg/mL] | MIC (Pseudomonas aeruginosa [8]) [µg/mL] | MIC (Aspergillus flavus [9]) [µg/mL] | MIC [11] [µg/mL] | MIC (Aspergillus fumigatus [12]) [µg/mL] | MIC (Talaromyces marneffei [13]) [µg/mL] | MIC (Staphylococcus aureus [17]) [µg/mL] | zone of inhibition at 6.25 µg/mL (Escherichia coli [19]) [mm] | zone of inhibition at 6.25 µg/mL (Klebsiella pneumoniae [20]) [mm] | zone of inhibition at 6.25 µg/mL (Aspergillus flavus [21]) [mm] | zone of inhibition at 6.25 µg/mL [23] [mm] | zone of inhibition at 6.25 µg/mL (Pseudomonas aeruginosa [24]) [mm] | further results
1 | Clc1cc(Cl)c(Cl)c(-c2nnc3sc(-c4cccc5cnccc45)nn23)c1 | 16 | 11 | 22.6 | 16 | 25 (≈ 57.8 µM) | 12 (≈ 27.7 µM) | 25 (≈ 57.8 µM) | 25 (≈ 57.8 µM) | 25 (≈ 57.8 µM) | 6.25 (≈ 14.4 µM) | 6.25 (≈ 14.4 µM) | 12 (≈ 27.7 µM) |  |  |  |  |  | zone of inhibition at 25 µg/mL (Klebsiella pneumoniae [7]): < 10 mm; zone of inhibition at 25 µg/mL [10]: < 10 mm; zone of inhibition at 25 µg/mL (Pseudomonas aeruginosa [14]): < 10 mm; zone of inhibition at 25 µg/mL (Aspergillus flavus [15]): < 10 mm; zone of inhibition at 12 µg/mL (Escherichia coli [16]): 11 mm
2 | COc1ccc(-c2nn3c(-c4cc(Cl)cc(Cl)c4Cl)nnc3s2)cc1 |  |  | 25.8 | 16 | 6.25 (≈ 15.2 µM) | 6.25 (≈ 15.2 µM) | 6.25 (≈ 15.2 µM) | 6.25 (≈ 15.2 µM) | 6.25 (≈ 15.2 µM) | 6.5 (≈ 15.8 µM) | 6.25 (≈ 15.2 µM) | 6.25 (≈ 15.2 µM) | 16 | 16 | 16 | 16 | 16 | zone of inhibition at 6.5 µg/mL (Aspergillus fumigatus [18]): 16 mm; zone of inhibition at 6.25 µg/mL (Staphylococcus aureus [22]): 16 mm
3 | Cc1cc(C)cc(-c2nn3c(-c4cc(Cl)cc(Cl)c4Cl)nnc3s2)c1 |  | 11 |  |  | 12 (≈ 29.3 µM) | 6.25 (≈ 15.3 µM) | 6.25 (≈ 15.3 µM) | 6.25 (≈ 15.3 µM) | 6.25 (≈ 15.3 µM) | 12 (≈ 29.3 µM) | 12 (≈ 29.3 µM) | 12 (≈ 29.3 µM) | 16 |  | 16 | 16 | 16 | zone of inhibition at 12 µg/mL (Klebsiella pneumoniae [25]): 11 mm; zone of inhibition at 12 µg/mL (Aspergillus fumigatus [26]): 11 mm; zone of inhibition at 12 µg/mL (Talaromyces marneffei [27]): 11 mm
4 | Cc1cc(C2CCCCC2)n(O)c(=O)c1.NCCO [CICLOPIROX OLAMINE] | 16 |  |  | 16 |  |  |  | 3.12 | 3.12 | 6.25 | 6.25 |  |  |  |  |  |  | zone of inhibition at 3.125 µg/mL (Aspergillus flavus [28]): 25 mm; zone of inhibition at 3.125 µg/mL [29]: 27 mm
5 | O=C(O)c1cn(C2CC2)c2cc(N3CCNCC3)c(F)cc2c1=O [CIPROFLOXACIN] |  |  |  |  | 6.25 (≈ 18.9 µM) |  |  |  |  |  |  | 1.56 (≈ 4.71 µM) | 16 | 16 |  |  | 16 | zone of inhibition at 1.56 µg/mL (Staphylococcus aureus [30]): 22 mm
6 | COc1ccc2c(c1)c(CC(=O)O)c(C)n2C(=O)c1ccc(Cl)cc1 [INDOMETHACIN] |  |  |  |  |  |  |  |  |  |  |  |  |  |  |  |  |  | inhibition in vivo at 1.5 mg/kg (Rattus norvegicus [31]): 59.7%
